{"source": "ChEMBL document CHEMBL1129356", "about": "“Novel 3,7-diheterabicyclo[3.3.1]nonanes that possess predominant class III antiarrhythmic activity in 1-4 day post infarction dog models: X-ray diffraction analysis of 3-[4-(1H-imidazol-1-yl)benzoyl]-7-isopropyl-3,7-diazabicyclo[3.3.1]nona ne dihydroperchlorate” (1996)", "key": {"Canis familiaris [1]": {"system": "Canis familiaris", "test": "Tested for antiarrhythmic property by measuring ability to decrease Mean blood pressure (drug free) is compared to Lidocaine using doses(3 and 6 mg/kg).", "type": "functional, Canis lupus familiaris", "procedure,_shortened": "(§1)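 Mongrel dogs (about 12–25 kg), 1–4 days after coronary occlusion infarction, under sodium pentobarbital (~30 mg/kg) with 12-lead ECG monitoring. Agents and lidocaine were given iv at 3 and 6 mg/kg. Programmed ventricular stimulation was applied at baseline, about 2–5 min after each dose, and at 30 min. SVT was defined as ≥250 beats/min lasting ≥30 s. Pre means drug-free; post means after dosing.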"}, "Canis familiaris [2]": {"system": "Canis familiaris", "test": "Antiarrhythmic property ventricular effective refractory period(post drug) is compared to lidocaine(2) using doses(3 and 6 mg/kg)", "type": "functional, Canis lupus familiaris, Heart", "procedure,_shortened": "as §1"}, "Canis familiaris [3]": {"system": "Canis familiaris", "test": "Antiarrhythmic property ventricular effective refractory period(drug free) is compared to lidocaine(2) using doses(3 and 6 mg/kg)", "type": "functional, Canis lupus familiaris, Heart", "procedure,_shortened": "as §1"}, "Canis familiaris [4]": {"system": "Canis familiaris", "test": "Antiarrhythmic properties are compared to lidocaine(2) using doses(3 and 6 mg/kg). Time required for the ventricular myocardium to undergo depolarization and repolarization ((post drug)", "type": "functional, Canis lupus familiaris", "procedure,_shortened": "as §1"}, "Canis familiaris [5]": {"system": "Canis familiaris", "test": "(§2) Antiarrhythmic property His-Purkinje conduction time(post drug) is compared to lidocaine(2) using doses(3 and 6 mg/kg)", "type": "functional, Canis lupus familiaris, His-Purkinje system", "procedure,_shortened": "as §1"}, "Canis familiaris [6]": {"system": "Canis familiaris", "test": "Antiarrhythmic properties are compared to lidocaine(2) using doses(3 and 6 mg/kg). Time required for the ventricular myocardium to undergo depolarization and repolarization (drug free)", "type": "functional, Canis lupus familiaris", "procedure,_shortened": "as §1"}, "Canis familiaris [7]": {"system": "Canis familiaris", "test": "Tested for antiarrhythmic property by measuring ability to decrease heart rate(post drug) is compared to Lidocaine using doses(3 and 6 mg/kg).", "type": "functional, Canis lupus familiaris", "procedure,_shortened": "as §1"}, "Canis familiaris [8]": {"system": "Canis familiaris", "test": "Antiarrhythmic property Nonsustained ventricular tachycardia is compared to lidocaine(2) using doses(3 and 6 mg/kg)", "type": "functional, Canis lupus familiaris, Heart", "procedure,_shortened": "as §1"}, "Canis familiaris [9]": {"system": "Canis familiaris", "test": "Tested for antiarrhythmic property by measuring ability to decrease heart rate(drug free) is compared to Lidocaine using doses (3 and 6 mg/kg).", "type": "functional, Canis lupus familiaris", "procedure,_shortened": "as §1"}, "Canis familiaris [10]": {"system": "Canis familiaris", "test": "Tested for antiarrhythmic property by measuring ability to decrease Mean blood pressure(post drug) is compared to Lidocaine using doses(3 and 6 mg/kg)", "type": "functional, Canis lupus familiaris", "procedure,_shortened": "as §1"}, "Canis familiaris [11]": {"system": "Canis familiaris", "test": "as §2", "type": "functional, Canis lupus familiaris, His-Purkinje system", "procedure,_shortened": "as §1", "remark": "listed apart in the source"}}, "data": [{"smiles": "c1ccc(CN2CC3CC(C2)CN(CC2CC2)C3)cc1", "values": [{"measurement": "MBP", "setting": "Canis familiaris [1]", "result": 130, "unit": "mmHg"}, {"measurement": "VERP", "setting": "Canis familiaris [2]", "result": 230, "unit": "ms"}, {"measurement": "VERP", "setting": "Canis familiaris [3]", "result": 160, "unit": "ms"}, {"measurement": "QT", "setting": "Canis familiaris [4]", "result": 260, "unit": "ms"}, {"measurement": "HV interval", "setting": "Canis familiaris [5]", "result": 50, "unit": "ms"}, {"measurement": "QT", "setting": "Canis familiaris [6]", "result": 220, "unit": "ms"}, {"measurement": "HR", "setting": "Canis familiaris [7]", "result": 110, "unit": "beats min-1"}, {"measurement": "NSVT", "setting": "Canis familiaris [8]", "result": 3, "unit": "mg/kg"}, {"measurement": "HR", "setting": "Canis familiaris [9]", "result": 130, "unit": "beats min-1"}, {"measurement": "MBP", "setting": "Canis familiaris [10]", "result": 37, "unit": "mmHg"}, {"measurement": "HV interval", "setting": "Canis familiaris [11]", "result": 50, "unit": "ms"}]}]}
